Source: ChEMBL document CHEMBL1806366, “Synthesis and structure-activity relationship of new 1,5-dialkyl-1,5-benzodiazepines as cholecystokinin-2 receptor antagonists” (Bioorg Med Chem, 2011)
In brackets after ≈: the same amount, converted by molar mass.

What was measured:
[1] = target: T1, Cholecystokinin receptor type A (Rattus norvegicus, UniProt P30551); assay: Displacement of [3H]CCK8 from rat pancreas CCK1 receptor at by liquid scintillation counting
T1 sequence (P30551 whole entry): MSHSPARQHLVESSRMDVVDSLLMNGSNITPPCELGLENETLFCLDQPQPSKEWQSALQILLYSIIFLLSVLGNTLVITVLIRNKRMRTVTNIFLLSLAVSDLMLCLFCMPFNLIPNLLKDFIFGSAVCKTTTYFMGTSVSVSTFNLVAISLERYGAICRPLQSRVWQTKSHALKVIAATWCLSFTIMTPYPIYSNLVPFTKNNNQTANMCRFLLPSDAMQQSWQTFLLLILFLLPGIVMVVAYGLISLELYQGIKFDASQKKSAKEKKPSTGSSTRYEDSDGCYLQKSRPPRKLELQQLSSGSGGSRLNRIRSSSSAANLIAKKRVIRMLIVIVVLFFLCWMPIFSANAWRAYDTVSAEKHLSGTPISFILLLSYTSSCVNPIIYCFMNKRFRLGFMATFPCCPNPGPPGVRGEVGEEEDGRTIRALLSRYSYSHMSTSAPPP
Summary of the method: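 Rat pancreas membranes incubated at 37 °C with [³H]-CCK8s at 0.2 nM; nonspecific binding defined with L-364,718. Bound and free ligand separated by filtration over GF/C filters, then counted by liquid scintillation. Ki calculated using Bmax and KD from separate saturation binding isotherms.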

[2] = Selectivity ratio of pKi for guinea pig brain CCK2 receptor to pKi for rat pancreas CCK1
Summary of the method: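 Radioligand displacement binding to guinea pig brain membranes (CCK2, incubated at 25 °C) and rat pancreas membranes (CCK1, incubated at 37 °C) with 0.2 nM [³H]-CCK8s. Non-specific binding was defined with L-365,260 (CCK2) or L-364,718 (CCK1). Bound ligand was separated by GF/C filtration and counted by liquid scintillation. Ki values were derived for each subtype, with KD and Bmax taken from separate saturation isotherms.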

[3] = Displacement of [3H]CCK8 from guinea pig brain CCK2 receptor by liquid scintillation counting; set-up: species or system Cavia porcellus
Summary of the method: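 Guinea pig brain membranes incubated at 25 °C with [³H]-CCK8s at 0.2 nM; nonspecific binding defined with L-365,260. Bound and free ligand separated by filtration over GF/C filters, then counted by liquid scintillation. Ki calculated using Bmax and KD from separate saturation binding isotherms.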

[4] = Solubility of the compound at pH 2.4; assay type: physicochemical; settings: buffer

Row | SMILES | Ki [1] | Ki selectivity ratio (CCK1 Ki / CCK2 Ki) [2] | pKi [3] | solubility [4]
1 | O=C(Nc1ccccc1)NC1C(=O)N(CCN2CCCC2)c2ccccc2N(CC23CC4CC(CC(C4)C2)C3)C1=O (racemic) | 9550 nM | 9120 | 8.98 | –
2 | O=C(Nc1ccc(F)cc1)NC1C(=O)N(CCN2CCOCC2)c2ccccc2N(CC23CC4CC(CC(C4)C2)C3)C1=O (single isomer, unassigned; (+)) [listing 1 of 2 here] | – | 182 | – | –
3 | CC(C)CCN1C(=O)C(NC(=O)Nc2ccc(C(F)(F)F)cc2)C(=O)N(CCN2CCOCC2)c2ccccc21 (racemic) | 1480 nM | 407 | 8.44 | –
4 | O=C(Nc1ccccc1)NC1C(=O)N(CCN2CCOCC2)c2cc(F)ccc2N(CC23CC4CC(CC(C4)C2)C3)C1=O (racemic) [listing 1 of 2 here] | – | 603 | – | –
5 | O=C(Nc1ccc(F)cc1)NC1C(=O)N(CCN2CCOCC2)c2ccccc2N(CC23CC4CC(CC(C4)C2)C3)C1=O (single isomer, unassigned; (+)) [listing 2 of 2 here] | 2570 nM | – | 7.85 | –
6 | COc1ccc(NC(=O)NC2C(=O)N(CCC(C)C)c3ccccc3N(CCN(C)C)C2=O)cc1 (racemic) | 17400 nM | 1550 | 7.95 | –
7 | CN(C)CCCN1C(=O)C(NC(=O)Nc2ccccc2)C(=O)N(CC23CC4CC(CC(C4)C2)C3)c2ccccc21 (racemic) | 20400 nM | 5620 | 8.44 | –
8 | O=C(Nc1ccccc1)NC1C(=O)N(CCN2CCOCC2)c2cc(F)ccc2N(CC23CC4CC(CC(C4)C2)C3)C1=O (single isomer, unassigned; (-)) | – | 1020 | – | –
9 | O=C(Nc1ccc(F)cc1)NC1C(=O)N(CCN2CCOCC2)c2ccccc2N(CC23CC4CC(CC(C4)C2)C3)C1=O (single isomer, unassigned; (-)) [listing 1 of 2 here] | 1020 nM | – | 9.45 | 20 µg/mL (≈ 33.9 µM)
10 | O=C(Nc1ccc(F)cc1)NC1C(=O)N(CCN2CCOCC2)c2ccccc2N(CC23CC4CC(CC(C4)C2)C3)C1=O (racemic) | – | 646 | – | –
11 | O=C(Nc1ccc(F)cc1)NC1C(=O)N(CCN2CCOCC2)c2ccccc2N(CC23CC4CC(CC(C4)C2)C3)C1=O (single isomer, unassigned; (-)) [listing 2 of 2 here] | – | 2880 | – | –
12 | CC(C)CCN1C(=O)C(NC(=O)Nc2ccccc2C(C)C)C(=O)N(CCN2CCOCC2)c2ccccc21 (racemic) | > 10000 nM | 78 | 6.89 | –
13 | O=C(Nc1ccccc1)NC1C(=O)N(CCN2CCOCC2)c2cc(F)ccc2N(CC23CC4CC(CC(C4)C2)C3)C1=O (single isomer, unassigned; (+)) [listing 1 of 2 here] | 2240 nM | – | 7.31 | –
14 | O=C(Nc1ccccc1)NC1C(=O)N(CCN2CCOCC2)c2cc(F)ccc2N(CC23CC4CC(CC(C4)C2)C3)C1=O (racemic) [listing 2 of 2 here] | 2630 nM | – | 8.36 | 360 µg/mL (≈ 610 µM)
15 | COc1ccc(NC(=O)NC2C(=O)N(CCC(C)C)c3ccccc3N(CCN3CCOCC3)C2=O)c(C)c1 (racemic) | 6610 nM | 229 | 7.54 | –
16 | CCN(CC)CCN1C(=O)C(NC(=O)Nc2ccc(F)cc2)C(=O)N(CC23CC4CC(CC(C4)C2)C3)c2ccccc21 (racemic) | 1660 nM | 851 | 8.71 | –

Further lines, results first:

Row | Ki [1] | Ki selectivity ratio (CCK1 Ki / CCK2 Ki) [2] | pKi [3] | solubility [4] | SMILES
17 | 5130 nM | 646 | 8.1 | – | COc1ccc(NC(=O)NC2C(=O)N(CCC(C)C)c3ccccc3N(CCN3CCOCC3)C2=O)cc1 (racemic)
18 | 1070 nM | 295 | 8.44 | – | CC(C)CCN1C(=O)C(NC(=O)Nc2ccc(Br)cc2)C(=O)N(CCN2CCOCC2)c2ccccc21 (racemic)
19 | – | 1180 | – | – | CCN(CC)CCN1C(=O)C(NC(=O)Nc2ccccc2)C(=O)N(CC2CCCCC2)c2ccccc21 (stereo in doubt) [listing 1 of 2 here]
20 | > 10000 nM | 148 | 7.17 | – | CCOc1ccc(NC(=O)NC2C(=O)N(CCC(C)C)c3ccccc3N(CCN3CCOCC3)C2=O)cc1 (racemic)
21 | 1510 nM | – | 8.99 | – | CCN(CC)CCN1C(=O)C(NC(=O)Nc2ccccc2)C(=O)N(CC2CCCCC2)c2ccccc21 (racemic) [listing 1 of 2 here]
22 | 5130 nM | 44 | 6.93 | – | Cc1cccc(Cl)c1NC(=O)NC1C(=O)N(CCC(C)C)c2ccccc2N(CCN2CCOCC2)C1=O (racemic)
23 | 537 nM | 38 | 7.85 | – | Cc1cc(Br)ccc1NC(=O)NC1C(=O)N(CCC(C)C)c2ccccc2N(CCN2CCOCC2)C1=O (racemic)
24 | 1020 nM | 525 | 8.71 | – | CC(C)CCN1C(=O)C(NC(=O)Nc2ccc(Cl)cc2)C(=O)N(CCN2CCOCC2)c2ccccc21 (racemic)
25 | 1450 nM | 363 | 8.4 | – | CC(C)CCN1C(=O)C(NC(=O)Nc2ccc(F)cc2)C(=O)N(CCN2CCOCC2)c2ccccc21 (racemic)
26 | – | 3550 | – | – | O=C(Nc1ccccc1)NC1C(=O)N(CCN2CCOCC2)c2ccccc2N(CC23CC4CC(CC(C4)C2)C3)C1=O (racemic)
27 | – | 1480 | – | – | CCN(CC)CCN1C(=O)C(NC(=O)Nc2ccccc2)C(=O)N(CC2CCCCC2)c2ccccc21 (racemic) [listing 2 of 2 here]
28 | 2040 nM | 302 | 8.17 | – | CC(C)CCN1C(=O)C(NC(=O)Nc2ccccc2)C(=O)N(CCN2CCCCC2)c2ccccc21 (racemic)
29 | 2690 nM | – | 8.23 | – | CCN(CC)CCN1C(=O)C(NC(=O)Nc2ccccc2)C(=O)N(CC2CCCCC2)c2ccccc21 (single isomer, unassigned; isomer 1) [listing 1 of 2 here]
30 | 275 nM | 372 | 9.11 | – | Cc1cccc(NC(=O)NC2C(=O)N(CCC(C)C)c3ccccc3N(CCN3CCOCC3)C2=O)c1 (racemic)
31 | 1580 nM | – | 8.03 | – | O=C(Nc1ccccc1)NC1C(=O)N(CCN2CCOCC2)c2ccccc2N(CC23CC4CC(CC(C4)C2)C3)C1=O (stereo in doubt; 55) [listing 1 of 2 here]
32 | 468 nM | – | 9.4 | – | CCN(CC)CCN1C(=O)C(NC(=O)Nc2ccccc2)C(=O)N(CC2CCCCC2)c2ccccc21 (stereo in doubt) [listing 2 of 2 here]
33 | – | 46 | – | – | O=C(Nc1ccccc1)NC1C(=O)N(CCN2CCOCC2)c2cc(F)ccc2N(CC23CC4CC(CC(C4)C2)C3)C1=O (single isomer, unassigned; (+)) [listing 2 of 2 here]
34 | – | 457 | – | – | CCN(CC)CCN1C(=O)C(NC(=O)Nc2ccccc2)C(=O)N(CC2CCCCC2)c2ccccc21 (single isomer, unassigned; isomer 1) [listing 2 of 2 here]
35 | 347 nM | 126 | 8.56 | – | O=C(Nc1ccccc1)NC1C(=O)N(CCN2CCOCC2)c2ccccc2N(CC2CCCCC2)C1=O (racemic)
36 | – | 8910 | – | – | O=C(Nc1ccccc1)NC1C(=O)N(CCN2CCOCC2)c2ccccc2N(CC23CC4CC(CC(C4)C2)C3)C1=O (single isomer, unassigned; (-))
37 | – | 170 | – | – | O=C(Nc1ccccc1)NC1C(=O)N(CCN2CCOCC2)c2ccccc2N(CC23CC4CC(CC(C4)C2)C3)C1=O (stereo in doubt; 55) [listing 2 of 2 here]
38 | 174 nM | 316 | 9.26 | – | Cc1cccc(NC(=O)NC2C(=O)N(CCN3CCOCC3)c3ccccc3N(CC3CCCCC3)C2=O)c1 (racemic)
